# Test results published in paper PMC3873039 (Anti-Cancer Agents in Medicinal Chemistry, 2013).
# Key:
# JURKAT [1] = experiment: CellTiter-Glo luminescent cell viability assay; format: cell-based, human; conditions: 24 h, doses 0, 2, 10, 50, 250, 500 µM, p<0.05
# How it was run: (§1)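 Cells grown in RPMI 1640 with 10% FBS, 1.5 mM L-glutamine and penicillin/streptomycin at 37 °C, 5% CO2. Seeded at 2.5 x 10³ cells/well and exposed 24 h to ethanol-dissolved test compound (0, 2, 10, 50, 250, 500 µM) with 0.1% ethanol vehicle. ATP luminescence normalized to vehicle (100%). IC50 taken from linear regression. Lowest significant dose set by one-way ANOVA/Tukey, p<0.05. Triplicates, three independent experiments.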
# K562 = experiment: CellTiter-Glo luminescent cell viability assay; format: cell-based, human; conditions: K562, 24 h, doses 0, 2, 10, 50, 250, 500 µM, p<0.05
# How it was run: as §1
# KG1a [2] = experiment: CellTiter-Glo luminescent cell viability assay; format: cell-based, human; conditions: 24 h; for IC50: Homo sapiens, KG-1a, read-out: IC50 (50% inhibition of cellular proliferation); for The lowest dose of polyphenols at which there was a significant inhibition of cell proliferation compared to the vehicle control: KG1a, doses 0, 2, 10, 50, 250, 500 µM, p<0.05
# How it was run: as §1
# MOLT-3 [3] = experiment: Cell cycle analysis, propidium iodide flow cytometry; format: cell-based, human; conditions: MOLT-3, IC50 dose, 24 h; for Percentage of cells in G0/G1 phase of cell cycle (significant accumulation): vehicle control G0/G1 = 64.5%
# How it was run: (§2)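 Seeded at 0.5 x 10^6 cells per well in 12-well plates and treated 24 h at the IC50 concentration of each test compound from CellTiter-Glo. Cells were pelleted (400 g, 5 min), PBS-washed and fixed in 80% ethanol overnight at -20 °C. Staining used 50 µg/mL PI plus RNase overnight at 4 °C.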
# HL60 = experiment: as above; format: cell-based, human; conditions: HL60, IC50 dose, 24 h; for Percentage of cells in G0/G1 phase of cell cycle (significant accumulation): vehicle control G0/G1 = 56.8%; for Percentage of cells in S phase of cell cycle (significant accumulation): vehicle control S = 33.6%
# How it was run: as §2
# THP-1 = experiment: as above; format: cell-based, human; conditions: THP-1, IC50 dose, 24 h; vehicle control G0/G1 = 42.3%
# How it was run: as §2
# KG1a [4] = experiment: as above; format: cell-based, human; conditions: IC50 dose, 24 h, vehicle control G0/G1 = 44.6%
# How it was run: as §2
# MOLT-3 [5] = experiment: NucView caspase 3 activity assay by flow cytometry; format: cell-based, human; conditions: for EC50: Homo sapiens, MOLT-3, 24 h, read-out: AP50 (50% induction of apoptosis), Caspase 3 activity assay (C3); for The lowest dose of polyphenols at which there was a significant induction of apoptosis compared to the vehicle control: MOLT-3, caspase 3 activity, 24 h, p<0.05
# How it was run: (§3)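 Seeded at 0.5 x 10⁶ cells/well and treated 24 h, with series of 0–50 or 0–250 µM depending on compound. Normalized to vehicle (0% apoptosis). Mean ± STD, three independent experiments in triplicate. One-way ANOVA/Tukey, p<0.05. AP50 = concentration giving 50% apoptotic cells.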
# KG1a [6] = experiment: NucView caspase 3 activity assay by flow cytometry; format: cell-based, human; conditions: 24 h; for EC50: Homo sapiens, KG-1a, read-out: AP50 (50% induction of apoptosis), Caspase 3 activity assay (C3); for The lowest dose of polyphenols at which there was a significant induction of apoptosis compared to the vehicle control: KG1a, caspase 3 activity, p<0.05
# How it was run: as §3
# JURKAT [7] = experiment: Hoechst 33342 nuclear morphological analysis of apoptosis; format: cell-based; conditions: Homo sapiens, 24 h, read-out: AP50 (50% induction of apoptosis), Hoechst 33342 staining (Hoe)
# How it was run: (§4)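 Seeded at 0.5 x 10⁶ cells/well in 12-well plates and treated 24 h. Cells were pelleted (400 g, 5 min, 4 °C), washed in PBS, fixed in 4% paraformaldehyde, cytospun, air-dried, then stained with 10 μg/ml Hoechst 33342 for 10 min in the dark. Fluorescence microscopy: 200 cells counted, scored by condensed/intense nuclei, shrinkage, blebbing and apoptotic bodies. % apoptotic nuclei calculated. AP50 = concentration giving 50% apoptotic cells.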
# CCRF-CEM = experiment: as above; format: cell-based; conditions: Homo sapiens, 24 h, read-out: AP50 (50% induction of apoptosis), Hoechst 33342 staining (Hoe)
# How it was run: as §4
# MOLT-3 [8] = experiment: as above; format: cell-based; conditions: Homo sapiens, MOLT-3, 24 h, read-out: AP50 (50% induction of apoptosis), Hoechst 33342 staining (Hoe)
# How it was run: as §4
# KG1a [9] = experiment: as above; format: cell-based; conditions: Homo sapiens, KG-1a, 24 h, read-out: AP50 (50% induction of apoptosis), Hoechst 33342 staining (Hoe)
# How it was run: as §4
# U937 = experiment: as above; format: cell-based; conditions: Homo sapiens, U-937, 24 h, read-out: AP50 (50% induction of apoptosis), Hoechst 33342 staining (Hoe)
# How it was run: as §4
# all leukemia cell lines [10] = experiment: CellTiter-Glo assay, summary over the leukemia panel; format: cell-based, human; conditions: for IC50: Homo sapiens, 24 h, read-out: IC50 values (range over leukemia cell lines)
# How it was run: (§5)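 Cells plated at 2.5 x 10^3 per well in complete RPMI 1640 (10% FBS, 37 °C, 5% CO2). Test compounds dissolved in ethanol and dosed at 2–500 µM for 24 h; vehicle control was 0.1% (v/v) ethanol. Viability was read as ATP luminescence, normalised to vehicle (100%). IC50 was taken from linear regression of each curve. Triplicates, three independent experiments.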
# lymphoid cell lines = experiment: CellTiter-Glo assay, summary over lymphoid lines; format: cell-based; conditions: Homo sapiens, 24 h, read-out: IC50 (range in lymphoid cell lines)
# How it was run: as §5
# myeloid cell lines = experiment: CellTiter-Glo assay, summary over myeloid lines; format: cell-based; conditions: Homo sapiens, 24 h, read-out: IC50 (range in myeloid cell lines)
# How it was run: as §5
# all leukemia cell lines [11] = experiment: Apoptosis; format: cell-based, human; conditions: for EC50: Homo sapiens, 24 h, read-out: AP50 values (range over leukemia cell lines)
# [12] = cited from earlier work
# leukemia cell lines = experiment: Cell cycle analysis, summary over the leukemia panel; format: cell-based, human; conditions: IC50 dose, 24 h, 8 leukemia cell lines
# How it was run: as §2
Compound,EC50 (MOLT-3 [5]) [µM],EC50 (KG1a [6]) [µM],EC50 (JURKAT [7]) [µM],EC50 (CCRF-CEM) [µM],EC50 (MOLT-3 [8]) [µM],EC50 (KG1a [9]) [µM],EC50 (U937) [µM],IC50 (all leukemia cell lines [10]) [µM],The lowest dose of polyphenols at which there was a significant inhibition of cell proliferation compared to the vehicle control (JURKAT [1]) [µM],The lowest dose of polyphenols at which there was a significant inhibition of cell proliferation compared to the vehicle control (K562) [µM],IC50 (KG1a [2]) [µM],The lowest dose of polyphenols at which there was a significant inhibition of cell proliferation compared to the vehicle control (KG1a [2]) [µM],Percentage of cells in G0/G1 phase of cell cycle (significant accumulation) (MOLT-3 [3]),Percentage of cells in G0/G1 phase of cell cycle (significant accumulation) (HL60),Percentage of cells in G0/G1 phase of cell cycle (significant accumulation) (THP-1),Percentage of cells in G0/G1 phase of cell cycle (significant accumulation) (KG1a [4]),The lowest dose of polyphenols at which there was a significant induction of apoptosis compared to the vehicle control (MOLT-3 [5]) [µM],The lowest dose of polyphenols at which there was a significant induction of apoptosis compared to the vehicle control (KG1a [6]) [µM],IC50 (lymphoid cell lines) [µM],IC50 (myeloid cell lines) [µM],also measured
O=C(O)c1cc(O)c2c(c1)C(=O)c1cccc(O)c1C2=O [Rhein],200,> 250,> 500,250,265,> 500,140,–,50,50,169,50,G0/G1=72%,G0/G1=65%,G0/G1 =47%,G0/G1 =49%,50,50,–,–,–
"O=C1c2cccc(O)c2C(=O)c2c(O)cc(CO)cc21 [Aloe - Emodin, Aloe-emodin]",50,> 250,130,150,150,360,195,180 to 450,50,50,310,50,G0/G1 = 68%,–,G0/G1 =52%,G0/G1 =50%,50,50,–,–,Percentage of cells in S phase of cell cycle (significant accumulation) (HL60): S =35%
Cc1cc(O)c2c(c1)C(=O)c1cc(O)cc(O)c1C2=O [Emodin],5,> 10,9,> 500,9,> 500,27,5 to 22,2,2,15,2,G0/G1 =70%,G0/G1 =67.7%,G0/G1= 50.8%,G0/G1 =52.9%,2,2,–,–,"EC50 (all leukemia cell lines [11]): 2 to 27 µM; Number of leukemia cell lines in which 50% apoptosis was induced (all leukemia cell lines [11]; Jurkat, MOLT3, HL-60, THP-1 and U937): 5 of the 8; Phase of cell cycle accumulation over the leukemia cell lines (leukemia cell lines): G0/G1 phase in all leukemia cell lines"

# Further lines, with some results ahead:
EC50 (MOLT-3 [5]) [µM],EC50 (KG1a [6]) [µM],EC50 (JURKAT [7]) [µM],EC50 (CCRF-CEM) [µM],EC50 (MOLT-3 [8]) [µM],EC50 (KG1a [9]) [µM],EC50 (U937) [µM],IC50 (all leukemia cell lines [10]) [µM],Compound,The lowest dose of polyphenols at which there was a significant inhibition of cell proliferation compared to the vehicle control (JURKAT [1]) [µM],The lowest dose of polyphenols at which there was a significant inhibition of cell proliferation compared to the vehicle control (K562) [µM],IC50 (KG1a [2]) [µM],The lowest dose of polyphenols at which there was a significant inhibition of cell proliferation compared to the vehicle control (KG1a [2]) [µM],Percentage of cells in G0/G1 phase of cell cycle (significant accumulation) (MOLT-3 [3]),Percentage of cells in G0/G1 phase of cell cycle (significant accumulation) (HL60),Percentage of cells in G0/G1 phase of cell cycle (significant accumulation) (THP-1),Percentage of cells in G0/G1 phase of cell cycle (significant accumulation) (KG1a [4]),The lowest dose of polyphenols at which there was a significant induction of apoptosis compared to the vehicle control (MOLT-3 [5]) [µM],The lowest dose of polyphenols at which there was a significant induction of apoptosis compared to the vehicle control (KG1a [6]) [µM],IC50 (lymphoid cell lines) [µM],IC50 (myeloid cell lines) [µM],also measured
50,> 50,25,50,50,125,50,8 to 33,O=c1c(O)c(-c2ccc(O)c(O)c2)oc2cc(O)cc(O)c12 [Quercetin],2,2,155,10,–,G0/G1 =66.2%,G0/G1 =52%,G0/G1=52%,10,10,8 to 20,33 to 155,Percentage of cells in G2/M phase of cell cycle (significant accumulation) (MOLT-3 [3]; vehicle control G2/M = 7.5%): G2/M =19%; Potency relative to apigenin and chrysin (all leukemia cell lines [10]; times more potent than apigenin and chrysin): 5-10 times; EC50 (all leukemia cell lines [11]): 19 to 50 µM; plasma concentration ([12]; 50-100 mg dose): 750 to 1500 nM; plasma half-life [12]: 11 to 28 h
140,> 250,30,40,38,> 500,32,–,O=c1cc(-c2ccccc2)oc2cc(O)cc(O)c12 [Chrysin],50,250,335,250,G0/G1 =69.3%,–,G0/G1 =52.1%,G0/G1 =50%,50,250,128 to 217,335 to 500,Percentage of cells in S phase of cell cycle (significant accumulation) (HL60): S =45.5%; Phase of cell cycle accumulation over the leukemia cell lines (leukemia cell lines): G0/G1 phase in 7 out of the 8 leukemia cell lines
